Published values pooled from the literature.

Compound	test	system	setting	quantity	value
Nc1ccc(/C=C/C(=O)NCc2cc3cc(-c4ccc(C(=O)N5CCC(F)(F)CC5)cc4)cc(-c4ccc(F)cc4)c3o2)cn1	–	rat, plasma	intravenous, 1 mg/kg	clearance	0.169 mL/min/kg
COc1ccccc1C(=O)/C=C/c1cn(Cc2cn(-c3ccnc4cc(Cl)ccc34)nn2)c2ccccc12	haemolysis	human	50 µM, 1 h, pH 7.4	haemolysis	1.7%
CC1(CN)CCN(c2cnc3c(Sc4ccncc4Cl)n[nH]c3n2)CC1	–	male Sprague-Dawley rat, plasma	intravenous, 2 mg/kg	clearance	223 mL/min/kg
CN1Cc2c(N)cccc2C(=O)N1C1CCC(=O)NC1=O (centres unmarked)	–	male Sprague-Dawley rat, plasma	intravenous, 1 mg/kg	clearance	31.8 mL/min/kg
O=C1CC[C@H](N2Cc3cc(N4CCN(CC5CCN(c6ccc([C@@H]7c8ccc(O)cc8CC[C@@H]7c7ccccc7)cc6)CC5)CC4)ccc3C2=O)C(=O)N1	–	male Sprague-Dawley rat, plasma	intravenous, 5 mg/kg, fed	clearance	15.4 mL/min/kg
O=C(C=Cc1ccccc1)Nc1cc(-c2ccnc(N3CCC(O)CC3)c2)ccn1	–	female Sprague-Dawley rat, plasma	intravenous, 5 mg/kg	clearance	229 mL/min/kg
C=C(F)C(=O)N1CCN(c2nc(OC[C@@H]3CCCN3C)nc3c2CCN(c2cccc4cccc(Cl)c24)C3)C[C@@H]1CC#N	–	male Sprague-Dawley rat, plasma	intravenous, 5 mg/kg	clearance	44 mL/min/kg
O=C1c2ccncc2C(=O)c2c1[nH]c1ccccc21	–	rat, plasma	intravenous, 1 mg/kg, single dose	clearance	13.1 mL/min
